Results gathered from unrelated publications.
Target: Tyrosine-protein kinase ABL2 (ABL2, Homo sapiens, UniProt P42684)

The remaining binding of `C1=C/COCc2cc(ccc2OCCN2CCCC2)Nc2nccc(n2)-c2cccc(c2)COC/1` is reported as 74% (binding; 0.1 µM).
For `COc1ccc2[nH]c3c4[nH]c5ccc(OC)cc5c4c4c(c3c2c1)C(=O)NC4=O`, the remaining binding was 82% (binding, competition with immobilised ligand; 1 µM).
For `CO[C@@H]1[C@H](N(C)C(=O)c2ccccc2)C[C@H]2O[C@]1(C)n1c3ccccc3c3c4c(c5c6ccccc6n2c5c31)C(=O)NC4`, the inhibition was 17% (enzyme activity, inhibitor; 1 µM).
`COc1ccc2oc(-c3ccc4nc(N)oc4c3)c/c(=N\c3ccccc3NC(=O)CCN)c2c1` gave a remaining binding of 101% (binding; 1 µM).
`CC#CC(=O)N1CCC[C@H]1c1nc(-c2ccc(C(=O)Nc3ccccn3)cc2)c2c(N)nccn12` gave an inhibition of 10% (enzyme activity, inhibitor; 1 µM).
`Cc1ccc(NC(=O)c2ccnc(C(F)(F)F)c2)cc1-c1cc(OCCO)nc(N2CCOCC2)c1` has a remaining binding of 99% (binding, competition with immobilised ligand; 1 µM).
The inhibition of `C#Cc1cc(-c2cc(Nc3nc(N[C@@H](C)c4ccc(F)cn4)ncc3Cl)n[nH]2)ccc1C=O` is reported as 26.4% (enzyme activity, inhibitor; 0.2 µM).
The remaining binding of `CCCCC(=O)Nc1ccc(-c2ccc3ncn(CCC)c(=O)c3c2)cn1` is reported as 100% (binding, competition with immobilised ligand; 0.5 µM).
